What was measured:
Type in all cases: functional
HL-60(TB) = assay: Growth inhibition of human HL-60(TB) cells after 48 hrs by sulforhodamine B assay; conditions: HL-60, 48 h
Method in brief: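 Run in the NCI 60 cell-line screen as the full 5-dose assay that follows initial single-dose testing; GI50 is read from the dose series.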

K562 = assay: Growth inhibition of human K562 cells after 48 hrs by sulforhodamine B assay; conditions: K562, 48 h
RPMI-8226 = assay: Growth inhibition of human RPMI8226 cells after 48 hrs by sulforhodamine B assay; conditions: RPMI-8226, 48 h
EKVX = assay: Growth inhibition of human EKVX cells after 48 hrs by sulforhodamine B assay
NCI-H226 = assay: Growth inhibition of human NCI-H226 cells after 48 hrs by sulforhodamine B assay; conditions: NCI-H226, 48 h
NCI-H322M = assay: Growth inhibition of human NCI-H322M cells after 48 hrs by sulforhodamine B assay
NCI-H460 = assay: Growth inhibition of human NCI-H460 cells after 48 hrs by sulforhodamine B assay; conditions: NCI-H460, 48 h
NCI-H522 = assay: Growth inhibition of human NCI-H522 cells after 48 hrs by sulforhodamine B assay; conditions: NCI-H522, 48 h
COLO 205 = assay: Growth inhibition of human COLO205 cells after 48 hrs by sulforhodamine B assay; conditions: COLO 205, 48 h
HCC 2998 = assay: Growth inhibition of human HCC2998 cells after 48 hrs by sulforhodamine B assay; conditions: HCC 2998, 48 h
HCT-15 = assay: Growth inhibition of human HCT15 cells after 48 hrs by sulforhodamine B assay; conditions: HCT-15, 48 h
KM12 = assay: Growth inhibition of human KM12 cells after 48 hrs by sulforhodamine B assay; conditions: KM12, 48 h
SF-268 = assay: Growth inhibition of human SF268 cells after 48 hrs by sulforhodamine B assay; conditions: SF-268, 48 h
SF-295 = assay: Growth inhibition of human SF295 cells after 48 hrs by sulforhodamine B assay; conditions: SF-295, 48 h
SNB-19 = assay: Growth inhibition of human SNB19 cells after 48 hrs by sulforhodamine B assay; conditions: SNB-19, 48 h
SNB-75 = assay: Growth inhibition of human SNB75 cells after 48 hrs by sulforhodamine B assay; conditions: SNB-75, 48 h
LOX IMVI = assay: Growth inhibition of human LOXIMVI cells after 48 hrs by sulforhodamine B assay
M14 = assay: Growth inhibition of human M14 cells after 48 hrs by sulforhodamine B assay; conditions: M14, 48 h
SK-MEL-2 = assay: Growth inhibition of human SK-MEL-2 cells after 48 hrs by sulforhodamine B assay; conditions: SK-MEL-2, 48 h
SK-MEL-28 = assay: Growth inhibition of human SK-MEL-28 cells after 48 hrs by sulforhodamine B assay; conditions: SK-MEL-28, 48 h
SK-MEL-5 = assay: Growth inhibition of human SK-MEL-5 cells after 48 hrs by sulforhodamine B assay; conditions: SK-MEL-5, 48 h
UACC-257 = assay: Growth inhibition of human UACC257 cells after 48 hrs by sulforhodamine B assay; conditions: UACC-257, 48 h
UACC-62 = assay: Growth inhibition of human UACC62 cells after 48 hrs by sulforhodamine B assay; conditions: UACC-62, 48 h
IGROV-1 = assay: Growth inhibition of human IGROV1 cells after 48 hrs by sulforhodamine B assay; conditions: IGROV-1, 48 h
OVCAR-3 = assay: Growth inhibition of human OVCAR3 cells after 48 hrs by sulforhodamine B assay; conditions: OVCAR-3, 48 h
OVCAR-4 = assay: Growth inhibition of human OVCAR4 cells after 48 hrs by sulforhodamine B assay; conditions: OVCAR-4, 48 h
NCI/ADR-RES = assay: Growth inhibition of human NCI/ADR-RES cells after 48 hrs by sulforhodamine B assay
SK-OV-3 = assay: Growth inhibition of human SKOV3 cells after 48 hrs by sulforhodamine B assay; conditions: SK-OV-3, 48 h
786-0 = assay: Growth inhibition of human 786-0 cells after 48 hrs by sulforhodamine B assay; conditions: 786-0, 48 h
CAKI-1 = assay: Growth inhibition of human Caki1 cells after 48 hrs by sulforhodamine B assay; conditions: CAKI-1, 48 h
SN12C = assay: Growth inhibition of human SN12C cells after 48 hrs by sulforhodamine B assay
T47D = assay: Growth inhibition of human T47D cells after 48 hrs by sulforhodamine B assay
[1] = read-out: pLC50 (the source's name) (converted)

## COc1cc(/C=C/c2ccc3c(c2)C[C@@H]2C(C)(C)[C@H](O)CC[C@@]2(C)O3)cc(O)c1C/C=C(\C)CCC=C(C)C
HL-60(TB)
  GI50: 13.8 µM
HL-60(TB); [1]
  CC50: > 100 µM
HL-60(TB); read-out: pTGI (converted)
  TGI: 57.5 µM
K562
  GI50: 5.5 µM
  LC50: > 100 µM
K562; read-out: pTGI (converted)
  TGI: 33.9 µM
RPMI-8226
  GI50: 3.09 µM
  LC50: > 100 µM
RPMI-8226; read-out: pTGI (converted)
  TGI: 14.5 µM
EKVX
  GI50: 14.5 µM
  LC50 (50% lethal concentration): > 100 µM
EKVX; read-out: pTGI (converted)
  TGI: 57.5 µM
NCI-H226
  GI50: 22.9 µM
  LC50: > 100 µM
NCI-H226; read-out: pTGI (converted)
  TGI: 56.2 µM
NCI-H322M
  GI50: 26.3 µM
  LC50: > 100 µM
NCI-H322M; read-out: pTGI (converted)
  TGI: 87.1 µM
NCI-H460
  GI50: 7.41 µM
  LC50 (concentration killing 50% of cells): 55 µM
NCI-H460; read-out: pTGI (converted)
  TGI: 21.9 µM
NCI-H522
  GI50: 17.8 µM
  LC50: 66.1 µM
NCI-H522; read-out: pTGI (converted)
  TGI: 33.9 µM
COLO 205
  GI50: 3.63 µM
  LC50: 49 µM
COLO 205; read-out: pTGI (converted)
  TGI: 11 µM
HCC 2998
  GI50: 15.8 µM
  LC50: 85.1 µM
HCC 2998; read-out: pTGI (converted)
  TGI: 37.2 µM
HCT-15
  GI50: 6.31 µM
  LC50: 58.9 µM
HCT-15; read-out: pTGI (converted)
  TGI: 20.9 µM
KM12
  GI50: 2.63 µM
  LC50: 21.9 µM
KM12; read-out: pTGI (converted)
  TGI: 6.46 µM
SF-268
  GI50: 14.8 µM
  LC50: 81.3 µM
SF-268; read-out: pTGI (converted)
  TGI: 34.7 µM
SF-295
  LC50: 38.9 µM
SF-295; read-out: GI50
  GI50: 1.66 µM
SF-295; read-out: pGI50 (converted)
  GI50: 1.66 µM
SF-295; read-out: pTGI (converted)
  TGI: 5.89 µM
SNB-19
  GI50: 15.5 µM
  LC50: 91.2 µM
SNB-19; read-out: pTGI (converted)
  TGI: 37.2 µM
SNB-75
  GI50: 5.37 µM
  LC50: > 100 µM
SNB-75; read-out: pTGI (converted)
  TGI: 42.7 µM
LOX IMVI
  GI50: 3.31 µM
  LC50: 37.2 µM
LOX IMVI; read-out: pTGI (converted)
  TGI: 11.5 µM
M14
  GI50: 13.8 µM
  LC50: 56.2 µM
M14; read-out: pTGI (converted)
  TGI: 27.5 µM
SK-MEL-2
  GI50: 15.8 µM
  LC50: 81.3 µM
SK-MEL-2; read-out: pTGI (converted)
  TGI: 35.5 µM
SK-MEL-28
  GI50: 16.2 µM
SK-MEL-28; [1]
  CC50: 69.2 µM
SK-MEL-28; read-out: pTGI (converted)
  TGI: 33.1 µM
SK-MEL-5
  GI50: 8.71 µM
  LC50: 49 µM
SK-MEL-5; read-out: pTGI (converted)
  TGI: 21.4 µM
UACC-257
  GI50: 22.9 µM
  LC50: > 100 µM
UACC-257; read-out: pTGI (converted)
  TGI: 55 µM
UACC-62
  GI50: 12.9 µM
  LC50 (50% lethal concentration): 70.8 µM
UACC-62; read-out: pTGI (converted)
  TGI: 30.2 µM
IGROV-1
  GI50: 14.5 µM
  LC50: 70.8 µM
IGROV-1; read-out: pTGI (converted)
  TGI: 31.6 µM
OVCAR-3
  GI50: 17.4 µM
  LC50: 66.1 µM
OVCAR-3; read-out: pTGI (converted)
  TGI: 33.9 µM
OVCAR-4
  GI50: 20.9 µM
  LC50: > 100 µM
OVCAR-4; read-out: pTGI (converted)
  TGI: 83.2 µM
NCI/ADR-RES
  GI50: 21.4 µM
  LC50: > 100 µM
NCI/ADR-RES; read-out: pTGI (converted)
  TGI: 51.3 µM
SK-OV-3
  GI50: 22.9 µM
  LC50: > 100 µM
SK-OV-3; read-out: pTGI (converted)
  TGI: > 100 µM
786-0
  GI50: 2.95 µM
786-0; [1]
  CC50: 42.7 µM
786-0; read-out: pTGI (converted)
  TGI: 12 µM
CAKI-1
  GI50: 5.37 µM
  LC50: 67.6 µM
CAKI-1; read-out: pTGI (converted)
  TGI: 20 µM
SN12C
  GI50: 18.2 µM
  LC50: 70.8 µM
SN12C; read-out: pTGI (converted)
  TGI: 36.3 µM
T47D
  GI50: 20.9 µM
  LC50: > 100 µM
T47D; read-out: pTGI (converted)
  TGI: 58.9 µM
